The record followed here is ChEMBL document CHEMBL3217620, “Relative impact of 3- and 5-hydroxyl groups of cytosporone B on cancer cell viability” (Medchemcomm, 2013).

Calls of active or inactive are those of the source. No cut-off for these calls is given here.

For test [1], the target named is Nuclear receptor subfamily 4immunitygroup A member 1 (Homo sapiens) (UniProt P22736). In words: Binding affinity to human recombinant N-terminal His6-tagged NR4A1 LBD expressed in Escherichia coli BL21 at 50 uM by NMR spectroscopy.
Test [2] concerns NCI-H460. In words: Induction of apoptosis in human H460 cells assessed as PARP cleavage at 10 uM after 8 hrs by SDS-PAGE. Format: functional, cell-based. The gist of the method:
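H460 cells in serum-free RPMI-1640, attached 12 h, then given 10 μM compound for 8 h. Lysed in Tris-HCl pH 7.9 buffer with NaCl, EDTA, Triton X-100 and protease inhibitors. Run on 12% SDS-PAGE, blotted to nitrocellulose, probed overnight at 4 °C with rabbit polyclonal anti-PARP, then HRP anti-rabbit IgG. ECL detection; β-actin reprobe as loading control.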

Test [3] deals with NCI-H460. In words: Induction of apoptosis in human H460 cells assessed as DNA fragmentation at 10 uM after 8 hrs by DAPI staining-based confocal microscopy relative to control. Format: functional. Put shortly:
(§1)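 H460 cells in serum-free RPMI-1640 on coverslips, attached 12 h, given 10 μM compound for 8 h. Fixed in 3.7% paraformaldehyde, permeabilized in 0.3% Triton X-100/PBS, blocked in 3% BSA, DAPI-stained and viewed by fluorescence microscopy. Cells with nuclear fragmentation and/or chromatin condensation scored in 300-cell fields; mean of triplicates ± SD.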

The target in test [4] is Nuclear receptor subfamily 4immunitygroup A member 1 (Homo sapiens) (UniProt P22736). In words: Induction of translocation of NR4A1 from nucleus to cytoplasm in human H460 cells at 10 uM after 8 hrs by DAPI staining-based confocal microscopy relative to control. Format: cell-based. The gist of the method: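 Serum-starved H460 cells grown overnight on coverslips, treated 8 h with 10 µM compound or vehicle. Fixed (3.7% paraformaldehyde), permeabilized (0.3% Triton X-100, 10 min), blocked in 3% BSA. Stained with rabbit monoclonal anti-NR4A1 and Alexa Fluor 594 anti-rabbit IgG, nuclei with DAPI. Overlaid confocal images used to judge NR4A1 localization.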

Test [5] relates to NCI-H460. In words: Induction of apoptosis in human H460 cells assessed as chromatin condensation at 10 uM after 8 hrs by relative to control. Type of test: functional. Put shortly: as §1
The test system of test [6] is LNCaP. Description: Cytotoxicity against human LNCAP cells at 20 uM after 72 hrs by MTT assay. Format: functional. Put shortly:
(§2)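 LNCaP cells at 5×10^3/well in RPMI-1640 with 10% FBS, attached 24 h. Treated 72 h with compound at 1–20 µM or DMSO alone (0.2% final). Viability by MTT per kit protocol. Points are means of six replicates ± SD; IC₅₀ interpolated from dose–response curves.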
(In general: Tetrazolium assays rely on reduction of a dye to a coloured formazan, in cell work by metabolically active cells.)

Test [7] can be described thus: Cytotoxicity against human H460 cells after 72 hrs by MTT assay. Type of test: functional, cell-based. As to conditions: NCI-H460, 72 h. The gist of the method: (§3)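 NCI-H460 NSCLC cells, […] exponentially growing cells/well, seeded and left overnight. Compound added at 0.1, 1.0 and 10 μM (vehicle DMSO, 0.1% final) in RPMI-1640 with 10% FBS for 72 h. MTT then added at 0.5 mg/mL for 4 h, formazan dissolved in DMSO, absorbance read at 490 nm.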

A short description of test [8]: Cytotoxicity against human H460 cells at 20 uM after 72 hrs by MTT assay. Type of test: functional. The note with it: NCI-H460, 72 h.
Test [9] can be described thus: Cytotoxicity against human H460 cells assessed as cell viability at 10 uM after 72 hrs by MTT assay. Format: functional. The note with it: NCI-H460, 72 h, read-out: Activity. The gist of the method: as §3
In test [10] the test system is LNCaP. Description: Cytotoxicity against human LNCAP cells after 72 hrs by MTT assay. Type of test: functional, cell-based. The gist of the method:
as §2

The target in test [11] is Nuclear receptor subfamily 4immunitygroup A member 1 (Homo sapiens) (UniProt P22736). In words: Binding affinity to human recombinant N-terminal His6-tagged NR4A1 LBD expressed in Escherichia coli BL21 by isothermal titration calorimetry.
Test [12] shares this target. In words: Binding affinity to human recombinant N-terminal His6-tagged NR4A1 LBD expressed in Escherichia coli BL21 at 100 uM by NMR spectroscopy.
Test [13] concerns BGC-823. In words: Induction of apoptosis in human BGC823 cells assessed as procaspase9 cleavage at 15.5 uM after 48 hrs. Type of test: functional.
Test [14] has as its system BGC-823. In words: Induction of apoptosis in human BGC823 cells assessed as mitochondrial cytochrome c release at 15.5 uM after 48 hrs. Format: functional.
The subject of test [15] is BGC-823. In words: Induction of apoptosis in human BGC823 cells assessed as nuclear DNA condensation at 15.5 uM after 48 hrs. Type of test: functional.
The target of test [16] is Nuclear receptor subfamily 4immunitygroup A member 1 (Homo sapiens) (UniProt P22736). In words: Binding affinity to NR4A1 (unknown origin) at 0.1 uM by luciferase reporter gene assay relative to control. For orientation: In a reporter assay the amount or activity of a reporter protein is the signal.
Test [17] relates to LNCaP. Description: Cytotoxicity against human LNCAP cells after 72 hrs. Type of test: functional, cell-based.
The nature of test [18]: Cytotoxicity against human H460 cells after 48 hrs by MTT assay. Type of test: functional, cell-based. As to conditions: NCI-H460, 48 h.

Nuclear receptor subfamily 4immunitygroup A member 1 (Homo sapiens), sequence (P22736 whole entry, the tested form may be a part): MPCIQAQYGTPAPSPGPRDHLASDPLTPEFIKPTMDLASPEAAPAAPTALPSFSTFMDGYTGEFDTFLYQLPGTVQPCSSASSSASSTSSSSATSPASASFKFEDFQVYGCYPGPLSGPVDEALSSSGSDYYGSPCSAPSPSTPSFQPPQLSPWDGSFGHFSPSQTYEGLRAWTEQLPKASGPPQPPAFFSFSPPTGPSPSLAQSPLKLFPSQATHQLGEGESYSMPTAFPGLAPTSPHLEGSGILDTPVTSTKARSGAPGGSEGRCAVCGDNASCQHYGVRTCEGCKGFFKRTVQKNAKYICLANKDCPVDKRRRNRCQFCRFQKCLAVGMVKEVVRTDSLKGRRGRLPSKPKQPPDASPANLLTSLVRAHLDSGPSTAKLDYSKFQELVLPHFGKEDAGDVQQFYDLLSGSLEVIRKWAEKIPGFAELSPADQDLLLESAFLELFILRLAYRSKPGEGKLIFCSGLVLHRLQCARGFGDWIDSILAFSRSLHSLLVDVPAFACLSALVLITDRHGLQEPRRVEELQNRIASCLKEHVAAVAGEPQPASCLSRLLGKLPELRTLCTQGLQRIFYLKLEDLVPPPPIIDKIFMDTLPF

Regarding `CCCCCCCC(=O)c1c(O)cc(OC)cc1CC(=O)OCC`, the outcome (in [1]; in the test on NCI-H460 [2]; in [4]) was Active. Also, the “fold change (FC)” value in the test on NCI-H460 [3] and in the test with NCI-H460 [5] was 5.1 throughout. Besides, the results for the inhibition at 20 µM (in the test with LNCaP [6]; in test [8]) were 80% and 75%, respectively. The concentration for half-maximal inhibition (IC50) – broadly, the concentration that gives 50% inhibition – is 15.9 µM in [7] and 11.4 µM with LNCaP [10]. The viability at 10 µM in [9] is 22%.

Turning to `CCCCCCCC(=O)c1c(CC(=O)OCC)cc(OC)cc1OC`, the result in [11], in test [1] and in test [4] was inactive. In addition, the outcome in the test with NCI-H460 [2] was Active. Besides, the inhibition (commonly the drop in the measured response relative to a control, in per cent) at 20 µM with LNCaP [6] was found to be 14%; in [8] it was 11%. In addition, the half-maximal inhibitory concentration (IC50) in test [7] is greater than 20 µM. Besides, the viability at 10 µM in test [9] was 24%.

For `CCCCCCCC(=O)c1c(O)cc(O)cc1CC(=O)OCC` [CYTOSPORONE B], the outcome (in test [12]; with NCI-H460 [2]; in test [4]) was Active. The “fold change (FC)” value in the test on NCI-H460 [3] and with NCI-H460 [5] was 4.4 in each case. In addition, the Activity in the test on BGC-823 [13], in the test on BGC-823 [14] and in the test with BGC-823 [15] was 63% throughout. In addition, the inhibition at 20 µM with LNCaP [6] worked out at 76%; in test [8], 88%. Moreover, in test [16], the Ratio was found to be 12.5. In addition, the half-inhibitory concentration (IC50) in test [7] stood at 15.3 µM; in the test on LNCaP [10], 13.4 µM. Moreover, the viability at 10 µM in test [9] worked out at 50%.

Consider `FC(F)(F)c1ccc(C(c2c[nH]c3ccccc23)c2c[nH]c3ccccc23)cc1`, for which the result (with NCI-H460 [2]; in [4]) was Active. The “fold change (FC)” value in the test with NCI-H460 [3] and with NCI-H460 [5] was 3.7 in each case. Also, the half-inhibitory concentration (IC50) came out at 5 µM with LNCaP [17], 7.7 µM in [18], 4.6 µM in test [7] and 9.7 µM with LNCaP [10]. Also, the inhibition at 20 µM in the test with LNCaP [6] was 97%. For the same molecule, the viability at 10 µM in test [9] was 90%.
